The text below walks through data of ChEMBL document CHEMBL1649298, “Correlation between vancomycin MIC values and those of other agents against gram-positive bacteria among patients with bloodstream infections caused by methicillin-resistant Staphylococcus aureus” (2009).

Holding throughout (format): functional
In test [1] the test system is Staphylococcus aureus. In words: Antibacterial activity against methicillin-resistant Staphylococcus aureus isolated form patient blood measured after 18 to 24 hrs on day 1 isolation by Etest. The procedure, abridged: (§1)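 MRSA bloodstream isolates came from 120 patients at a tertiary care hospital between January 2005 and May 2007. MICs were read by Etest. Each patient's isolates were grouped as day 1 (index) or post-day 1 (subsequent).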

Test [2] relates to Staphylococcus aureus. Description: Antibacterial activity against methicillin-resistant Staphylococcus aureus isolated form patient blood measured after 18 to 24 hrs on day 1 post isolation by Etest. In a few lines:
as §1

For test [3], the system named is Staphylococcus aureus. In words: microbe, parasite or virus in culture.

Converted amounts (≈) assume the structure as drawn.

Turning to `CN(C)c1cc(NC(=O)CNC(C)(C)C)c(O)c2c1C[C@H]1C[C@H]3[C@H](N(C)C)C(O)=C(C(N)=O)C(=O)[C@@]3(O)C(O)=C1C2=O` [TIGECYCLINE], in the test with Staphylococcus aureus [1], the MIC is 0.09 µg/mL (≈ 0.154 µM), the MIC50 is 0.19 µg/mL (≈ 0.324 µM) and the MIC90 turned out to be 0.25 µg/mL (≈ 0.427 µM). In the test with Staphylococcus aureus [2], this compound returned an MIC of 0.09 µg/mL (≈ 0.154 µM), an MIC50 of 0.19 µg/mL (≈ 0.324 µM) and an MIC90 of 0.25 µg/mL (≈ 0.427 µM). In the test with Staphylococcus aureus [3], the MIC is 0.09 µg/mL (≈ 0.154 µM), the MIC50 came out at 0.13 µg/mL (≈ 0.222 µM) and the MIC90 was determined as 0.2 µg/mL (≈ 0.341 µM).

For `CC(=O)NC[C@H]1CN(c2ccc(N3CCOCC3)c(F)c2)C(=O)O1` [LINEZOLID], in the test with Staphylococcus aureus [1], the MIC was determined as 0.38 µg/mL (≈ 1.13 µM), the MIC50 is 0.75 µg/mL (≈ 2.22 µM) and the MIC90 was 1.5 µg/mL (≈ 4.45 µM). For the same compound, in the test on Staphylococcus aureus [2], the MIC was determined as 0.38 µg/mL (≈ 1.13 µM), the MIC50 is 1 µg/mL (≈ 2.96 µM) and the MIC90 was found to be 1.5 µg/mL (≈ 4.45 µM). Besides, in the test on Staphylococcus aureus [3], the MIC came to 0.75 µg/mL (≈ 2.22 µM), the MIC50 was found to be 0.75 µg/mL (≈ 2.22 µM) and the MIC90 was found to be 1 µg/mL (≈ 2.96 µM).

`CCCCCCCCCC(=O)N[C@@H](Cc1c[nH]c2ccccc12)C(=O)N[C@H](CC(N)=O)C(=O)N[C@@H](CC(=O)O)C(=O)N[C@@H]1C(=O)NCC(=O)N[C@@H](CCCN)C(=O)N[C@@H](CC(=O)O)C(=O)N[C@H](C)C(=O)N[C@@H](CC(=O)O)C(=O)NCC(=O)N[C@H](CO)C(=O)N[C@@H]([C@H](C)CC(=O)O)C(=O)N[C@@H](CC(=O)c2ccccc2N)C(=O)O[C@@H]1C`: in the test on Staphylococcus aureus [1], the MIC was 0.13 µg/mL (≈ 0.0802 µM), the MIC50 amounted to 0.5 µg/mL (≈ 0.309 µM) and the MIC90 worked out at 0.75 µg/mL (≈ 0.463 µM). In the test on Staphylococcus aureus [2], this compound returned an MIC of 0.19 µg/mL (≈ 0.117 µM), an MIC50 of 0.5 µg/mL (≈ 0.309 µM) and an MIC90 of 1 µg/mL (≈ 0.617 µM). In the test with Staphylococcus aureus [3], the MIC amounted to 0.13 µg/mL (≈ 0.0802 µM), the MIC50 came out at 0.38 µg/mL (≈ 0.234 µM) and the MIC90 came out at 0.75 µg/mL (≈ 0.463 µM).

Regarding `CN[C@H](CC(C)C)C(=O)N[C@H]1C(=O)N[C@@H](CC(N)=O)C(=O)N[C@H]2C(=O)N[C@H]3C(=O)N[C@H](C(=O)N[C@H](C(=O)O)c4cc(O)cc(O)c4-c4cc3ccc4O)[C@H](O)c3ccc(c(Cl)c3)Oc3cc2cc(c3O[C@@H]2O[C@H](CO)[C@@H](O)[C@H](O)[C@H]2O[C@H]2C[C@](C)(N)[C@H](O)[C@H](C)O2)Oc2ccc(cc2Cl)[C@H]1O` [VANCOMYCIN], in the test with Staphylococcus aureus [1], the MIC50 came out at 1.5 µg/mL (≈ 1.04 µM) and the MIC90 was determined as 1.5 µg/mL (≈ 1.04 µM). Besides, in the test with Staphylococcus aureus [2], the MIC50 was determined as 1.5 µg/mL (≈ 1.04 µM) and the MIC90 worked out at 2 µg/mL (≈ 1.38 µM).
